This is an account of results in ChEMBL document CHEMBL3271956, “Oxindole-3-spiropyrrolidines and -piperidines. Synthesis and local anesthetic activity” (J Med Chem, 1976).

Series [1] deals with Rattus norvegicus. Nature of the series: Local anesthetic activity in rat assessed as onset time at 2% administered as base by sciatic nerve block method. The format is functional. In a few lines: (§1)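 Rat sciatic nerve block. Solutions are dosed with concentration expressed as base, and the pH of each solution is recorded. Groups are typically 10 rats. Onset is given in min. Frequency is the number of rats blocked out of those tested. Duration is in min, as mean ± SD.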

In series [2] the test system is Rattus norvegicus. Nature of the series: Local anesthetic activity in rat assessed as frequency at 1% administered as base by sciatic nerve block method. The format is functional, organism-based. In short, it runs like this:
as §1

In series [3] the test system is Rattus norvegicus. Nature of the series: Local anesthetic activity in rat assessed as duration of action at 2% administered as base by sciatic nerve block method. Type of series: functional. In short, it runs like this:
as §1

Series [4] relates to Rattus norvegicus. Put plainly: Local anesthetic activity in rat assessed as frequency at 2% administered as base by sciatic nerve block method. The format is functional, organism-based. In a few lines: as §1
Series [5] concerns Rattus norvegicus. Nature of the series: Local anesthetic activity in rat assessed as onset time at 1% administered as base by sciatic nerve block method. Type of series: functional. In a few lines: as §1
The test system of series [6] is Rattus norvegicus. Nature of the series: Local anesthetic activity in rat assessed as duration of action at 1% administered as base by sciatic nerve block method. The format is functional. In short, it runs like this: as §1
Series [7] can be described thus: Toxicity in iv dosed mouse. Type of series: organism-based. The following applies: in vivo.
In series [8] the test system is Rattus norvegicus. Put plainly: Toxicity in rat at 2% administered as base after 40 mins. Type of series: organism-based. The following applies: in vivo.
The test system of series [9] is Rattus norvegicus. Put plainly: Toxicity in rat at 2% administered as base after 25 mins. Type of series: organism-based. The settings on record: in vivo.
Series [10] concerns Rattus norvegicus. Nature of the series: Toxicity in rat at 2% administered as base after 30 mins. The format is organism-based. The settings on record: in vivo, 0.5 h.

Activity calls are given as the source filed them. The calls are words filed in the database; no cut-off is given here.

Broadly, the LD50 is the dose at which mortality reaches 50%. For `CN1CCCCC12C(=O)Nc1ccccc12` (configuration not stated), the Time with Rattus norvegicus [1] is 3 min; with Rattus norvegicus [3], 97 min; in the series with Rattus norvegicus [5] it was 5 min; in the series on Rattus norvegicus [6] it was 81 min. The outcome in the series on Rattus norvegicus [2] and in the series on Rattus norvegicus [4] was Active. In addition, in series [7], the LD50 was 97 mg/kg.
For `CCN1CCC2(C1)C(=O)Nc1ccccc12` (configuration not stated), the Time is on record as 3 min in the series on Rattus norvegicus [1], 85 min in the series with Rattus norvegicus [3], 4 min with Rattus norvegicus [5] and 67 min in the series on Rattus norvegicus [6]. Also, the result in the series with Rattus norvegicus [2] and in the series with Rattus norvegicus [4] was Active. In addition, the LD50 in [7] is 38 mg/kg.
As for `CCN1CCC2(C1)C(=O)Nc1c(C)cccc12` (configuration not stated) [listing 1 of 2 here], the LD50 in series [7] was 23 mg/kg.
Consider `CCCN1CCCC2(C1)C(=O)Nc1ccccc12` (configuration not stated) [listing 1 of 2 here], for which the outcome with Rattus norvegicus [2] and with Rattus norvegicus [4] was Active.
Take `CCN1CCC2(CC1)C(=O)Nc1c(C)cccc12`: the figures for the Time with Rattus norvegicus [1], in the series with Rattus norvegicus [5] and in the series on Rattus norvegicus [6] were 3 min, 3 min and 108 min, respectively. In addition, the outcome in the series with Rattus norvegicus [2] and with Rattus norvegicus [4] was Active. For the same compound, the Activity result in the series with Rattus norvegicus [8] and in the series with Rattus norvegicus [9] was “Toxic” throughout. Further, in series [7], the LD50 came to 21 mg/kg.
Turning to `CCCN1CCCC2(C1)C(=O)Nc1ccccc12.O=S(=O)(O)O` (configuration not stated), the Time with Rattus norvegicus [1] turned out to be 4 min; in the series on Rattus norvegicus [3], 95 min; in the series with Rattus norvegicus [5], 6 min; in the series on Rattus norvegicus [6], 75 min.
As to `CN1CCC2(C1)C(=O)Nc1ccccc12` (configuration not stated), the Time came to 6 min in the series on Rattus norvegicus [1], 83 min with Rattus norvegicus [3], 11 min in the series with Rattus norvegicus [5] and 56 min in the series with Rattus norvegicus [6]. Besides, the result in the series with Rattus norvegicus [2] and in the series with Rattus norvegicus [4] was Active.
For the compound `CCCN1CCC2(C1)C(=O)Nc1ccccc12` (configuration not stated) [listing 1 of 2 here], the LD50 in series [7] stood at 25 mg/kg.
For `CCN1CCC2(C1)C(=O)Nc1c(C)cccc12.Cl` (configuration not stated), the Activity result with Rattus norvegicus [10] is given as “Toxic”. Besides, the Time with Rattus norvegicus [1] was determined as 2 min; with Rattus norvegicus [5], 3 min; in the series on Rattus norvegicus [6] it was 93 min.
As for `CCCN1CCCC2(C1)C(=O)Nc1ccccc12` (configuration not stated) [listing 2 of 2 here], the LD50 in [7] turned out to be 41 mg/kg.
Regarding `CCN1CCC2(C1)C(=O)Nc1c(C)cccc12` (configuration not stated) [listing 2 of 2 here], the outcome in the series on Rattus norvegicus [2] and in the series on Rattus norvegicus [4] was Active.
In the case of `CCCN1CCC2(C1)C(=O)Nc1ccccc12` (configuration not stated) [listing 2 of 2 here], the result with Rattus norvegicus [2] and in the series on Rattus norvegicus [4] was Active.
`CCN(CC)CC(=O)Nc1c(C)cccc1C` [LIDOCAINE]: the Time with Rattus norvegicus [1] is 1 min; with Rattus norvegicus [3] it was 141 min. Moreover, the result with Rattus norvegicus [2] and in the series on Rattus norvegicus [4] was Active.
Consider `CCCN1CCC2(C1)C(=O)Nc1ccccc12.Cl` (configuration not stated), for which the Time with Rattus norvegicus [1] is on record as 2 min; in the series with Rattus norvegicus [3], 78 min; with Rattus norvegicus [5], 3 min; in the series on Rattus norvegicus [6] it was 66 min.
In the case of `CCN1CCC2(CC1)C(=O)Nc1ccccc12`, the Time in the series with Rattus norvegicus [1] is reported as 5 min; in the series on Rattus norvegicus [3] it was 120 min; with Rattus norvegicus [5], 6 min; in the series on Rattus norvegicus [6], 86 min. Further, the outcome with Rattus norvegicus [2] and with Rattus norvegicus [4] was Active. Besides, the LD50 in series [7] amounted to 53 mg/kg.
As to `CCN1CCCC12C(=O)Nc1ccccc12` (configuration not stated), the Time is recorded as 5 min in the series with Rattus norvegicus [1], 107 min with Rattus norvegicus [3], 6 min in the series on Rattus norvegicus [5] and 83 min with Rattus norvegicus [6]. Also, the outcome with Rattus norvegicus [2] and in the series on Rattus norvegicus [4] was Active. In addition, the LD50 in series [7] came to 119 mg/kg.
